Results of several laboratories.
Target: RAC-gamma serine/threonine-protein kinase (AKT3, Homo sapiens, UniProt Q9Y243)

| SMILES | assay | conditions | quantity | result |
| --- | --- | --- | --- | --- |
| Cc1nn(C)cc1-c1nc2c(N3CCN(Cc4ccc(Cl)cc4)CC3)c(Cl)cnc2[nH]1 | binding, competition with immobilised ligand | 1 µM | remaining binding | 100% |
| O=c1[nH]c2ccccc2n1C1CCN(Cc2ccc(-c3[nH]c4cc5ncnc5cc4nc3-c3ccccc3)cc2)CC1 | cell-free assay | 0.5 µM | remaining signal | 103% |
| N#CC1(c2ccccn2)CCN(Cc2cc(C(=O)O)c(=O)n3ccccc23)CC1 | cell-free assay, competition with immobilised ligand | 1 µM | remaining binding | 100% |
| Cn1cc(-c2cc(F)cc(N3CCn4c(cc5c4CCCC5)C3=O)c2CO)cc(Nc2ccc(N3CCN(C4COC4)CC3)cn2)c1=O | enzyme activity, inhibitor | 0.1 µM | inhibition | 5% |
| COc1ncccc1-c1cnn2ccc(N3CCN(C(=O)OC(C)C)CC3)nc12 | binding, competition with immobilised ligand | 1 µM | remaining binding | 100% |
| Nc1ncc(-c2nc(N3CCOCC3)nc(N3CCOCC3)n2)c(C(F)F)n1 | binding, competition with immobilised ligand | 10 µM | remaining binding | 59% |
| COc1cc(Nc2ncc(F)c(Nc3ccc4c(n3)NC(=O)C(C)(C)O4)n2)cc(OC)c1OC | binding, competition with immobilised ligand | 10 µM | inhibition | 0% |
| CC(C)(C)c1cc(C=C(C#N)C#N)cc(Br)c1O | enzyme activity, inhibitor | 0.5 µM | remaining activity | 111% |
| Cn1cc(-c2cccc(N3CCc4c(sc5c4CC(C)(C)C5)C3=O)c2CO)cc(Nc2ccncn2)c1=O | enzyme activity, inhibitor | 1 µM | inhibition | 6% |
| Cn1cncc1[C@](O)(COc1ccc(C#N)cc1-c1ccc(OC(F)(F)F)cc1)c1ccc(C#N)cc1 | cell-free assay, competition with immobilised ligand | 1 µM | remaining binding | 100% |
